Results reported in ChEMBL document CHEMBL3259675, “Novel N-substituted sophoridinol derivatives as anticancer agents” (Eur J Med Chem, 2014).

How the values were obtained:
HepG2 [1] = assay: Antiproliferative activity against human HepG2 cells assessed as growth inhibition at 10 ug/ml after 48 hrs by MTT assay; format: functional; details: HepG2, 48 h
Method in brief: (§1)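 Cell lines from ATCC, grown in MEM-EBSS with 10% FBS and 1% penicillin-streptomycin at 37 °C, 5% CO2. Seeded at 4000 cells/well, left 24 h, then exposed to a concentration series for 48 h. Growth read by MTT. Percent inhibition was computed at each concentration and IC50 derived from it. Triplicate determinations, reported as mean SD.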

HepG2 [2] = assay: Antiproliferative activity against human HepG2 cells assessed as growth inhibition after 48 hrs by MTT assay; format: functional, cell-based; details: HepG2, 48 h; method in brief: as §1
HCT-116 = assay: Antiproliferative activity against human HCT116 cells assessed as growth inhibition after 48 hrs by MTT assay; format: functional, cell-based; details: HCT-116, 48 h; method in brief: as §1
NCI-H1299 = assay: Antiproliferative activity against human NCI-H1299 cells assessed as growth inhibition after 48 hrs by MTT assay; format: functional, cell-based; details: NCI-H1299, 48 h; method in brief: as §1
[3] = Antiproliferative activity against human U87 cells assessed as growth inhibition after 48 hrs by MTT assay; format: functional, cell-based, U-87MG ATCC; details: U-87 MG; method in brief: as §1
MCF7 = assay: Antiproliferative activity against human MCF7 cells assessed as growth inhibition after 48 hrs by MTT assay; format: functional, cell-based; details: MCF7, 48 h; method in brief: as §1
KB = assay: Antiproliferative activity against human KB cells assessed as growth inhibition after 48 hrs by MTT assay; format: functional, cell-based; method in brief: as §1
Mus musculus [4] = assay: Toxicity in mouse at 250 to 1000 mg/kg, ig; format: organism-based; design: dose 250-1000 mg/kg, route intragastric; details: in vivo, po
Method in brief: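 Single-dose toxicity in mice: compound given intragastrically at 250, 500 or 1000 mg/kg, with deaths monitored.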

Mus musculus [5] = assay: Toxicity in mouse assessed as body weight at 250 to 1000 mg/kg, ig; format: organism-based; design: dose 250-1000 mg/kg, route intragastric; details: in vivo, po
HepG2 [6] = assay: Cell cycle arrest in human HepG2 cells assessed as accumulation at G0/G1 phase at 2.5 ug/ml after 24 hrs by FACS flow cytometric analysis (reference value: 2 %); format: functional; details: HepG2, 24 h
Method in brief: (§2)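 HepG2 cells exposed to 0, 2.5, 5 or 10 µg/ml for 24 h, then harvested. Fixed in 70% ethanol and held at −20 °C. Cell-cycle distribution determined by flow cytometry, with untreated cells as control.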

HepG2 [7] = assay: Cell cycle arrest in human HepG2 cells assessed as accumulation at G0/G1 phase at 5 ug/ml after 24 hrs by FACS flow cytometric analysis (reference value: 2 %); format: functional; details: HepG2, 24 h; method in brief: as §2
HepG2 [8] = assay: Cell cycle arrest in human HepG2 cells assessed as accumulation at G0/G1 phase at 10 ug/ml after 24 hrs by FACS flow cytometric analysis (reference value: 2 %); format: functional; details: HepG2, 24 h; method in brief: as §2
[9] = Cmax in Sprague-Dawley rat at 5 mg/kg, iv administered as single dose; format: ADME, organism-based; design: dose 5 mg/kg, route intravenous; details: in vivo
Method in brief: (§3)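 Male rats, 3 per study, each given a single dose of 25 mg/kg orally (ig) or 5 mg/kg iv. PK parameters from non-compartmental analysis. Oral bioavailability calculated from the ig and iv data.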

[10] = Cmax in Sprague-Dawley rat at 25 mg/kg, ig administered as single dose; format: ADME, organism-based; design: dose 25 mg/kg, route intragastric; details: in vivo, po; method in brief: as §3
[11] = Tmax in Sprague-Dawley rat at 5 mg/kg, iv administered as single dose; format: ADME, organism-based; design: dose 5 mg/kg, route intravenous; details: in vivo; method in brief: as §3
[12] = Tmax in Sprague-Dawley rat at 25 mg/kg, ig administered as single dose; format: ADME, organism-based; design: dose 25 mg/kg, route intragastric; details: in vivo, po; method in brief: as §3
[13] = AUC (0 to time) in Sprague-Dawley rat at 5 mg/kg, iv administered as single dose; format: ADME, organism-based; design: dose 5 mg/kg, route intravenous; details: plasma
Method in brief: (§4)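 Single dose given to three male rats per study, by oral gavage or intravenous injection. AUC was derived by non-compartmental analysis, n = 3.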

[14] = AUC (0 to time) in Sprague-Dawley rat at 25 mg/kg, ig administered as single dose; format: ADME, organism-based; design: dose 25 mg/kg, route intragastric; details: plasma, po; method in brief: as §4
[15] = Mean residence time in Sprague-Dawley rat at 5 mg/kg, iv administered as single dose; format: ADME, organism-based; design: dose 5 mg/kg, route intravenous; details: in vivo; method in brief: as §3
[16] = Mean residence time in Sprague-Dawley rat at 25 mg/kg, ig administered as single dose; format: ADME, organism-based; design: dose 25 mg/kg, route intragastric; details: in vivo, po; method in brief: as §3
[17] = Half life in Sprague-Dawley rat at 5 mg/kg, iv administered as single dose; format: ADME, organism-based; design: dose 5 mg/kg, route intravenous; details: in vivo; method in brief: as §3
[18] = Half life in Sprague-Dawley rat at 25 mg/kg, ig administered as single dose; format: ADME, organism-based; design: dose 25 mg/kg, route intragastric; details: in vivo, po; method in brief: as §3
[19] = Oral bioavailability in Sprague-Dawley rat at 25 mg/kg administered as single dose; format: ADME, organism-based; details: in vivo; method in brief: as §3
HepG2 [20] = assay: Cell cycle arrest in human HepG2 cells assessed as accumulation at G0/G1 phase at 2.5 ug/ml after 24 hrs by FACS flow cytometric analysis (reference value: 4.1 %); format: functional; details: HepG2, 24 h; method in brief: as §2
HepG2 [21] = assay: Cell cycle arrest in human HepG2 cells assessed as accumulation at G0/G1 phase at 5 ug/ml after 24 hrs by FACS flow cytometric analysis (reference value: 4.1 %); format: functional; details: HepG2, 24 h; method in brief: as §2
HepG2 [22] = assay: Cell cycle arrest in human HepG2 cells assessed as accumulation at G0/G1 phase at 10 ug/ml after 24 hrs by FACS flow cytometric analysis (reference value: 4.1 %); format: functional; details: HepG2, 24 h; method in brief: as §2

## OCCCC[C@@H]1[C@H]2CCCN3CCC[C@@H](CN1Cc1ccccc1)[C@@H]23
HepG2 [1]
  inhibition at 10 µg/mL: 31%

## COCCCC[C@@H]1[C@H]2CCCN3CCC[C@H](CN1Cc1ccccc1)[C@@H]23
HepG2 [1]
  inhibition at 10 µg/mL: 4.4%

## COC(=O)CCC[C@@H]1[C@H]2CCCN3CCC[C@H](CN1Cc1ccc(Cl)cc1)[C@@H]23
HepG2 [1]
  inhibition at 10 µg/mL: 97.6%
HepG2 [2]
  IC50: 4.05 µM
HCT-116
  IC50: 4.59 µM
NCI-H1299
  IC50: 4.06 µM
[3]
  IC50: 12.6 µM
MCF7
  IC50: 20 µM
KB
  IC50: 6.11 µM
Mus musculus [4]
  Activity: Non-toxic
Mus musculus [5]
  Activity: Non-toxic
HepG2 [6]
  inhibition at 2.5 µg/mL: 6.3%
HepG2 [7]
  inhibition at 5 µg/mL: 11.8%
HepG2 [8]
  inhibition at 10 µg/mL: 8.5%

## OCCCC[C@@H]1[C@H]2CCCN3CCC[C@H](CN1Cc1ccccc1Cl)[C@@H]23
HepG2 [1]
  inhibition at 10 µg/mL: 88.1%

## OCCCC[C@@H]1[C@H]2CCCN3CCC[C@H](CN1Cc1ccc(Cl)cc1)[C@@H]23
HepG2 [1]
  inhibition at 10 µg/mL: 87.7%
HepG2 [2]
  IC50: 9.37 µM
HCT-116
  IC50: 10.6 µM
NCI-H1299
  IC50: 5.55 µM
[3]
  IC50: 4.52 µM
MCF7
  IC50: 5.73 µM
KB
  IC50: 19.7 µM
[9]
  Cmax: 3.43 µM
[10]
  Cmax: 5.25 µM
[11]
  Tmax: 0.25 h
[12]
  Tmax: 0.66 h
[13]
  AUC: 20.5 µM·h
[14]
  AUC: 18.6 µM·h
[15]
  MRT: 2.39 h
[16]
  MRT: 3.28 h
[17]
  half-life: 4.46 h
[18]
  half-life: 3.87 h
[19]
  bioavailability: 18%
Mus musculus [4]
  Activity: Non-toxic
Mus musculus [5]
  Activity: Non-toxic
HepG2 [20]
  inhibition at 2.5 µg/mL: 4.1%
HepG2 [21]
  inhibition at 5 µg/mL: 3.3%
HepG2 [22]
  inhibition at 10 µg/mL: 3.3%

## OCCCC[C@@H]1[C@H]2CCCN3CCC[C@H](CN1Cc1ccncc1)[C@@H]23
HepG2 [1]
  inhibition at 10 µg/mL: 1.2%

## OCCCC[C@@H]1[C@H]2CCCN3CCC[C@H](CN1Cc1ccco1)[C@@H]23
HepG2 [1]
  inhibition at 10 µg/mL: 33.2%

## OCCCC[C@@H]1[C@H]2CCCN3CCC[C@H](CN1CCc1ccccc1)[C@@H]23
HepG2 [1]
  inhibition at 10 µg/mL: 34.6%

## CCOCCCC[C@@H]1[C@H]2CCCN3CCC[C@H](CN1Cc1ccccc1)[C@@H]23
HepG2 [1]
  inhibition at 10 µg/mL: 2.1%

## COCCCC[C@@H]1[C@H]2CCCN3CCC[C@H](CN1Cc1ccc(F)cc1)[C@@H]23
HepG2 [1]
  inhibition at 10 µg/mL: 6.8%

## CCOCCCC[C@@H]1[C@H]2CCCN3CCC[C@H](CN1Cc1ccc(F)cc1)[C@@H]23
HepG2 [1]
  inhibition at 10 µg/mL: 5.1%

## COCCCC[C@@H]1[C@H]2CCCN3CCC[C@H](CN1Cc1ccc(Cl)cc1)[C@@H]23
HepG2 [1]
  inhibition at 10 µg/mL: 0.3%

## CCOCCCC[C@@H]1[C@H]2CCCN3CCC[C@H](CN1Cc1ccc(Cl)cc1)[C@@H]23
HepG2 [1]
  inhibition at 10 µg/mL: 0.2%

## COC(=O)CCC[C@@H]1[C@H]2CCCN3CCC[C@@H](CN1Cc1ccc(F)cc1)[C@@H]23
HepG2 [1]
  inhibition at 10 µg/mL: 0.8%

## OCCCC[C@@H]1[C@H]2CCCN3CCC[C@@H](CN1Cc1ccc(F)cc1)[C@@H]23
HepG2 [1]
  inhibition at 10 µg/mL: 0.1%

## OCCCC[C@@H]1[C@H]2CCCN3CCC[C@@H](CN1Cc1ccc(Cl)cc1)[C@@H]23
HepG2 [1]
  inhibition at 10 µg/mL: 4.9%

## O=C(O)CCC[C@@H]1[C@H]2CCCN3CCC[C@H](CN1C(=O)CBr)[C@@H]23
HepG2 [2]
  IC50: 15.4 µg/mL

## O=C1CCC[C@@H]2[C@H]3CCCN4CCC[C@H](CN12)[C@@H]34 [SOPHORIDINE]
HepG2 [2]
  IC50: > 20 µg/mL

## CC[C@@]1(O)C(=O)OCc2c1cc1n(c2=O)Cc2cc3c(CN(C)C)c(O)ccc3nc2-1 [TOPOTECAN]
HepG2 [1]
  inhibition at 10 µg/mL: 72.6%
HepG2 [2]
  IC50: 1.66 µM
HCT-116
  IC50: 4.32 µM
NCI-H1299
  IC50: 11 µM
[3]
  IC50: 0.16 µM
MCF7
  IC50: 14.3 µM
KB
  IC50: > 200 µM
